Data published in publication PMC12219357 (Nature Communications, 2025).
“And” between values parts separate entries of the source, which are not always exact repeats. Identical values can stand only once. “Also recorded” adds a separate entry of the source. Where a SMILES comes first, the peptide text is derived from it. The star is where a group is joined. 5FAM = O=C1OC2(c3ccc(O)cc3Oc3cc(O)ccc32)c2ccc(C(=O)*)cc21

What was measured:
Assay type in all cases: in vivo, human
[1] = test system: nerves (head and neck surgery); assay: Quantitative image analysis of intraoperative nerve fluorescence; details: for Background fluorescence, mean pixel intensity (MPI): FL images
How it was run: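 Paired white-light and fluorescence images taken intraoperatively through a surgical microscope with a yellow 560 fluorescence module. Analysis used the green channel of fluorescence images and 5–20 elliptical ROIs per nerve and per adjacent non-nerve tissue. After background subtraction, SBR = nerve MPI / background MPI. Statistics: Welch ANOVA, Kruskal-Wallis, Wilcoxon rank sum.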

[2] = test system: nerves (head and neck surgery); assay: Visualization Scoring System; details: 500 mg
[3] = test system: adult patients with head and neck neoplasms; assay: Clinical laboratory assessments
How it was run: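 Test compound given as a single IV infusion over 30 min on Day 1, at dose tiers of 100–600 mg. Hematology, chemistry, coagulation and urinalysis were run at the preoperative visit, then repeated on Day 1 before dosing and at end of infusion. Histamine, tryptase, C3a and C5 were sampled before, during and after infusion. Further safety labs on Day 15 (±8 days) and Day 28 (+5 days). Summarized descriptively by dose.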

[4] = test system: adult patients with head and neck neoplasms; assay: Vital signs, physical examination and 12-lead ECG
[5] = test system: adult patients with head and neck neoplasms undergoing parotidectomy or thyroidectomy
[6] = Pharmacokinetics after intravenous infusion

CC(C)[C@H](NC(=O)[C@H](Cc1ccc(O)cc1)NC(=O)[C@H](Cc1ccc(O)cc1)NC(=O)[C@@H]1CCCN1C(=O)[C@H](CCC(=O)O)NC(=O)[C@H](CCC(=O)O)NC(=O)[C@H](Cc1c[nH]c2ccccc12)NC(=O)[C@@H]1CCCN1C(=O)[C@@H](NC(=O)[C@H](CCC(N)=O)NC(=O)c1ccc2c(c1)C(=O)OC21c2ccc(O)cc2Oc2cc(O)ccc21)C(C)C)C(=O)N[C@H](C(=O)N[C@@H](CCCCN)C(=O)N[C@@H](CCCCN)C(=O)N[C@@H](CO)C(=O)N[C@@H](CO)C(=O)NCC(=O)NCC(N)=O)C(C)C [bevonescein] (5FAM-QVPWEEPYYVVKKSSGG-NH2; C-terminus assumed)
SBR, FL images ([1]; 500 mg cohort (dose comparison)): 3.0 ± 1.0
Background fluorescence, mean pixel intensity (MPI) ([1]; 500 mg cohort): 39.5 ± 17
Signal-to-background ratio (SBR), fluorescence (FL) images ([1]; 500 mg, 54 evaluable nerves in 14 subjects, mean ± SD): 2.1 ± 0.8 and 2.08 ± 0.83
Fluorescent SBR of nerves, early (1-3 h) versus late (3-5 h) timing cohorts ([1]; 500 mg, infusion to incision, two-sided Wilcoxon rank sum test): not statistically different; also recorded: no significant difference
Background fluorescence, mean pixel intensity (MPI) ([1]; 600 mg cohort, Welch ANOVA p < 0.01 vs 500 mg): 73.2 ± 34
SBR, FL images ([1]; 600 mg cohort, Kruskal-Wallis p > 0.05 vs 500 mg): 2.2 ± 1.6
Improvement in nerve length with FL images, share of subjects (so in the source) [2]: 78%
Subjects with some improvement in visible nerve length ([2]; 14 subjects): 100%
Individual nerves with improvement in length measurements ([2]; n = 42/54 nerves, paired FL overlay vs WLR): 78%
Hematology, chemistry, coagulation, and urinalysis findings ([3]; all patients, as deemed by the investigators): normal ranges or not clinically significant abnormalities
Tryptase and complements C3a and C5 levels ([3]; during the study): remained stable
Changes from baseline in vital signs ([4]; all cohorts): no clinically significant or relevant differences
ECG values ([4]; all patients, 12-lead ECG): normal or non-clinically significant abnormal ECG values
AEs greater than grade 1 attributable to the study drug ([5]; 27 patients): no adverse events greater than grade 1
AEs assessed as possibly related to the study drug ([5]; 27 subjects, all doses, resolved without intervention): a single adverse event
Tolerability of preoperative intravenous infusion ([5]; 100-600 mg): well tolerated
Dose-limiting toxicity (DLT) ([5]; all doses 100-600 mg, single IV infusion over 30 min, 27 patients, NCI CTCAE): no dose-limiting toxicity
Increase of mean unbound AUClast over the 6-fold increase in dose ([6]; 100 to 600 mg, bevonescein not bound to plasma or tissue proteins): 6.1 fold
Free fraction ([6]; from unbound vs total AUClast): approximately 30%
